ChEMBL document CHEMBL1158485, “Inhibition of glyoxalase I: the first low-nanomolar tight-binding inhibitors” (J Med Chem, 2009)

Experiments:
[1] = Stability in presence of equine kidney gamma-glutamyltranspeptidase at pH 8.4 by TLC; format: ADME
Method in brief: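 Inhibitor at 10 mM stock in 200 mM 2-amino-2-methyl-1,3-propanediol buffer, incubated at 37 °C with equine kidney γ-GT (0.54 mg/100 μL stock) plus Gly-Gly acceptor (40 mM stock). Breakdown was followed by TLC with UV, iodine and fluorescamine detection.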

Glyoxalase I = molecular target: T1, Glyoxalase I (Saccharomyces cerevisiae S288c, UniProt P50107); test: Inhibition of yeast glyoxalase 1
T1 sequence (P50107 whole entry): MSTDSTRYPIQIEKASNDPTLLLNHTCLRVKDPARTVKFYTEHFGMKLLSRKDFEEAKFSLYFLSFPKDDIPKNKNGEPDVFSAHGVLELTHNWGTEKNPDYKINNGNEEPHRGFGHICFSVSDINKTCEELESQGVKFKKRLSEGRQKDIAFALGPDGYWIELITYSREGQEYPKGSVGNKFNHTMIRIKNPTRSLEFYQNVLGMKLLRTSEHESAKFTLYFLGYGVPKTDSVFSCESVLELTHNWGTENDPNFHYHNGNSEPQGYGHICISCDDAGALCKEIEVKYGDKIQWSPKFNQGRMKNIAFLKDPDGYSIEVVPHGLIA
Method in brief: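 Yeast glyoxalase I run at 30 °C in 0.05 M phosphate buffer pH 6.6 with 0.1% BSA. Methylglyoxal (distilled, resin-treated, standardized) was present at up to 6.0 mM and fresh GSH at up to 1.3 mM. Inhibitor solutions were aqueous, adjusted to pH 6.6. Mixtures equilibrated for 6 min, then the initial rate was read as the A240 rise.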

Stability [1] | Ki (Glyoxalase I) [nM] | SMILES
Stable | 123 | N[C@@H](CCC(=O)N[C@@H](CCN(O)C(=O)c1ccc(Br)cc1)C(=O)NCC(=O)O)C(=O)O.O=C(O)C(F)(F)F
Stable | 1660 | N[C@@H](CCC(=O)N[C@H](CCC(=O)N(O)c1ccc(Br)cc1)C(=O)NCC(=O)O)C(=O)O.O=C(O)C(F)(F)F
Stable | 32.6 | N[C@@H](CNC(=O)N[C@@H](CCC(=O)N(O)c1ccc(Br)cc1)C(=O)NCC(=O)O)C(=O)O
 | 6280 | N[C@@H](CCC(=O)N[C@@H](CSCc1ccc(Br)cc1)C(=O)NCC(=O)O)C(=O)O
Unstable | 6.17 | N[C@@H](CCC(=O)N[C@@H](CCC(=O)N(O)c1ccc(Br)cc1)C(=O)NCC(=O)O)C(=O)O.O=C(O)C(F)(F)F
 | 12800 | N[C@@H](CNC(=O)N[C@@H](CSCc1ccc(Br)cc1)C(=O)NCC(=O)O)C(=O)O
